Screening data: PubChem, several laboratories
The full list was thinned out, with hits kept by preference.
TLR4-MyD88 BLA: TLR4-MyD88 interaction inhibition in cells. O00206+Q99836. HeLa CL3-4 TLR4/MyD88 BLA complementation, FRET ratio. inhibition, % at 8.4 µM. actives 0.18% (n = 200,000). AID 861; in the data active means inhibition above about 25%;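 further: 0% = vehicle and 100% = reference inhibitor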
CHOP UPR activ: apoptotic UPR (CHOP) activation; actives 0.34% (n = 330,000); activation, % at 10 µM; CHO-CHOP luciferase reporter, luminescence; percent of tunicamycin response over DMSO baseline;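 active means at 10 µM dose, activation of 40% or more, normalized to positive control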;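 further: 100% = tunicamycin at 10 µg/mL and 0% = DMSO alone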
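Test system: CHO-CHOP cells, stable luciferase reporter of PERK-eIF2a-CHOP signalling | Quantity: 500 CHO-CHOP cells per well | Buffer or medium: F12 plus 10% serum | Compound dosing: 10 µM single point, 0.5% DMSO | Schedule: 6 h compound treatment, 37 °C | Signal: Luciferase luminescence | Control set: Tunicamycin high control, DMSO low control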
TLR9-MyD88 block: TLR9-MyD88 interaction inhibition | Q9NR96+Q99836 | CHO BLA complementation TLR9-MyD88, CCF4 FRET ratio | inhibition, % at 4.98 µM | actives 0.21% (n = 340,000) | AID 504734;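 active means inhibition above the mean over all tested compounds plus 3 SD, cut at about 21% in these data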;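 further: 0% = DMSO only wells and 100% = clavulanate BLA inhibitor control wells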
NOD2 RIPK2 PPI: NOD2-RIPK2 protein interaction inhibition. O43353. CHO BLA complementation NOD2-RIPK2, CCF4 ratio. inhibition, % at 4.98 µM. actives 0.38% (n = 360,000); in the data active means inhibition above about 21%;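 further: 0% = vehicle only and 100% = reference blocker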
CHOP inhibitor: blocks CHOP induction under ER stress | CHO-K1 CHOP-promoter luciferase, tunicamycin-induced, 15-18 h | AID 2732 | actives 3.8% (n = 220,000) | inhibition, % at 10 µM;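 active means compounds that reduced the stress-induced luciferase reporter signal by more than about 70% of percent inhibition, limit read from the data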;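 further: 0% = tunicamycin plus vehicle and 100% = wells without tunicamycin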
XBP1 UPR activ: adaptive UPR (XBP1) activation. CHO-XBP1 luciferase reporter, IRE1-XBP1 UPR activation, luminescence; percent of tunicamycin response, DMSO as zero. activation, % at 20 µM. actives 0.33% (n = 330,000). AID 463104;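 active means versus positive control, 20 µM dose yields 30% or more activation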;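 further: 100% = tunicamycin at 10 µg/mL and 0% = DMSO only wells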
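Material – CHO cell line with stable XBP1 luciferase reporter · Buffer or medium – F12 plus 10% FBS · Compound – single point, 20 µM final compound, 1% DMSO · Schedule – 16-18 h cell attachment at 37 °C, then 6 h compound exposure · Signal – Steady-Glo luminescence read · Benchmarks – high control tunicamycin 10 µg/mL final, low control DMSO vehicle only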
XBP1 UPR conf: adaptive UPR (XBP1) activation, confirmed | actives 63% (n = 1,000) | CHO-XBP1 IRE1-XBP1 luciferase reporter, luminescence | AID 485299 | shares compounds with XBP1 UPR activ | activation, % at 20 µM;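 active means reporter signal at least 30% of the positive control's activation in two or more of four replicate wells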;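 further: plate controls were DMSO negative control for no effect and tunicamycin 10 µg/mL positive control for full effect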
* marks the source's active call; other numbers are inactive results; / = no result given; ! = repeats disagree.

SMILES	TLR4-MyD88 BLA	CHOP UPR activ	TLR9-MyD88 block	NOD2 RIPK2 PPI	CHOP inhibitor	XBP1 UPR activ	XBP1 UPR conf
CCN1C(c2ccc(F)cc2)=CS/C1=C(/C#N)c1nnc2n1-c1ccccc1SC2	/	/	-5	4	/	/	/
O=C(CN1C(=O)C2CC=CCC2C1=O)Nc1ccc(Br)cc1 (configuration not stated)	/	0	4	3	/	1	/
Cn1c(=O)c2c(-c3ccccc3)n(-c3ccc(N)cc3)cc2n(C)c1=O	/	/	/	-5	/	/	/
Cc1cc(C)c(C#N)c(SCC(=O)N2CCCCC2)n1	2	1	0	-4	-17	34*	0
Nc1ccn([C@@H]2O[C@H](CNCc3ccc(N4CCNCC4)cc3)[C@@H](O)[C@H]2O)c(=O)n1	/	/	-1	-4	/	/	/
CCn1c(O)c(C(C#N)=C2N=c3ccccc3=N2)c2ccccc21	5	-2	-1	-7	62	34*	-1
CCOc1ccc(Cn2c3ccc(OC)cc3c3nc4ccccc4nc32)cc1OC	8	2	-4	-3	88*	118*	106*
O=C(c1ccc(CS(=O)Cc2ccc(Cl)cc2)o1)N1CCN(C2CCCCC2)CC1 (configuration not stated)	/	/	10	-9	/	/	/
Cc1ccc(Cn2cnc3sc4c(c3c2=O)CCC4)c(C)c1	-11	2	1	12	77*	31*	6
CCC(C)(C)C1CCC2(CC1)NC(=O)N(CC(=O)N1CCN(S(=O)(=O)c3cc(C)ccc3C)CC1)C2=O (configuration not stated)	/	4	2	-2	/	81*	107*
COc1ccc(C(C(=O)NC2CCCC2)N(C(=O)c2snc(-c3ccc(F)cc3)c2N)c2ccccc2)cc1 (configuration not stated)	-8	19	4	-17	28	32*	16
O=C(/C=C/c1ccc(Cl)cc1)NC(=S)Nc1ccc(N2CCOCC2)c(Cl)c1	2	25	10	-4	41	124*	126*
O=C(CSc1ccc2nnc(-c3ccc(Cl)cc3)n2n1)N1CCCc2ccccc21	2	3	3	-5	23	50*	18
CSc1ccccc1NC(=O)Nc1cccc(Cl)c1C	-18	2	3	-5	66	-1	/
CC1(C(=O)O)CCCN1C(=O)c1cc2ccccc2s1 (configuration not stated)	/	/	/	-3	/	/	/
Cc1ccc(NC(=O)CSc2nc3ccccc3c3nc4ccccc4n23)cc1	2	39	6	12	9	93*	200*
Cc1cc(C)c(NC(=O)CSc2nc(COc3ccccc3)nc3ccccc23)c(C)c1	0	1	-7	4	91*	53*	47*
N#Cc1ccccc1/C=N/Nc1nc(-c2ccccc2)c2cc(Cl)ccc2n1	6	31	-1	1	89*	62*	102*
COc1cccc(-c2nc(-c3ccc4c(c3)NC(=O)CO4)cs2)c1	-12	7	2	-3	-36	-3	/
N#CCCn1cc(/C=N/O)c(-c2ccc(Cl)cc2)n1	0	-2	2	-1	20	109*	-2
O=C(CCn1c2c(c3ccccc31)CCCC2)NNC(=O)c1ccccc1Cl	-5	-1	-2	2	22	36*	0
CCOc1ccc(C2C=C(c3ccc(C)cc3)Nc3ncnn32)cc1 (configuration not stated)	13	1	/	/	-26	-2	/
NC(=NCc1ccccc1)C(N=Nc1ccccc1)C(=O)NCc1ccccc1 (configuration not stated)	/	/	1	17	/	/	/
CC(C)(c1ccccc1)c1ccc(OCC(O)CNC2CCN(Cc3ccccc3)CC2)cc1 (configuration not stated)	-1	12	11	14	11	53*	9
CCOC(=O)/C(=N\Nc1ccc(C(C)=O)cc1)c1csc(Nc2ccccc2)n1	5	7	8	-7	46	46*	94*
SMILES	TLR4-MyD88 BLA	CHOP UPR activ	TLR9-MyD88 block	NOD2 RIPK2 PPI	CHOP inhibitor	XBP1 UPR activ	XBP1 UPR conf
COc1ccc(/C=C2\SC(=S)N(CCCC(=O)Nc3cc(C)on3)C2=O)cc1OC	/	1	-12	1	/	42*	2
COC(=O)c1[nH]c2cc(OC)c(OC)cc2c1/C=N/Nc1ccccc1	/	9	6	-4	/	36*	12
CCCCCn1c(N)c(-c2nc3ccccc3o2)c2c([N+](=O)[O-])nn(CC)c(=O)c21	-5	16	0	-10	23	38*	53*
Cc1cccc(NCC(=O)N/N=C/c2ccc(Br)cc2)c1	-2	1	-1	-4	68	3	/
CSc1ccccc1NC(=O)c1cc(-c2cccnc2)nc2ccc(Br)cc12	4	1	-25	-1	104*	32*	66*
Cc1ccc([C@H]2C[C@@H](n3cc(-c4ccc(F)cc4)nn3)[C@H](O)CN2C(=O)c2cccs2)cc1	/	/	-11	0	/	/	/
CCNC(=O)C1(C)CCN(C(=O)c2ccc(OC)cc2OC)C1 (configuration not stated)	/	/	/	-2	/	/	/
C=Cn1cc[n+](CC(=O)c2ccc(-c3ccccc3)cc2)c1	/	-1	-5	-11	/	-5	/
O=C(CCN1C(=O)/C(=C/c2ccc(Cl)cc2)SC1=S)Nc1cccnc1	/	0	4	-1	/	-1	/
CN(Cc1ccccc1)C(=O)c1cccc(NC(=O)Cc2ccc(NC(=O)C3CCCN(C(=O)C4CCCC4)C3)cc2)c1 (configuration not stated)	/	/	-6	-6	/	/	/
Cc1ccc(S(=O)(=O)Nc2ccccc2C(C(=O)OC(C)(C)C)C(=O)OC(C)(C)C)cc1	/	/	/	-2	/	/	/
O=C(Nc1cccc(-c2cnc3ccccc3n2)c1)c1cccc(NC(=O)c2ccco2)c1	-2	22	9	-2	29	36*	28
COc1ccc(Cl)cc1Nc1nc2ccc(C)cc2n2cnnc12	/	21	-2	-3	/	54*	11
CCCCn1c2c(c(=N)c3c1CCC3)CCC2	9	0	-9	-10	/	-4	/
CCN(CCn1cccn1)C(=O)c1ccc(OC2CCN(C(=O)CCOC)CC2)cc1	/	/	0	-8	/	/	/
COc1cccc(CC(NC(C)=O)C(=O)NC2CCN(C(=O)C3CCCCC3)CC2)c1OC (configuration not stated)	/	-3	-2	-17	/	8	/
Cc1sc(NC(=O)c2ccco2)c(C(c2cccnc2)N2CCN(c3ccc(F)cc3)CC2)c1C (configuration not stated)	1	17	-6	8	/	33*	18
CCCn1c(C(C)Nc2nc(-c3ccc(C)cc3)cs2)nc2cc(Cl)c(Cl)cc21 (configuration not stated)	/	-1	-4	11	/	-1	/
CCn1cc(C(=O)OCC(=O)Nc2cccc(S(=O)(=O)N3CCOCC3)c2)c(=O)c2ccc(C)nc21	5	5	-2	-10	54	44*	7
Cc1ccccc1Oc1ccc2c(c1)[C@@H]1C[C@H](N(C)C(=O)Nc3cc(Cl)cc(Cl)c3)[C@H]([C@H](C)O)C(=O)N1CC2	/	/	-13	-9	/	/	/
